This passage reports Activity and Activity_index results from ChEMBL document CHEMBL5104216, “Fragment-Sized Thiazoles in Fragment-Based Drug Discovery Campaigns: Friend or Foe?” (ACS Med Chem Lett, 2022).

Data set [1] deals with Replicase polyprotein 1ab (Severe acute respiratory syndrome coronavirus 2) (UniProt P0DTD1). Description: Inhibition of recombinant SARS-CoV-2 3CLpro expressed in Escherichia coli NiCo21(DE3) assessed as residual activity at 500 uM using DABCYL-KTSAVLQSGFRKME-EDANS as substrate preincubated for 30 mins in presence of 1mM DTT followed by substrate addition and measured by FRET assay relative to control. Put shortly: (§1)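 Kinetic fluorescence read-out of cleavage of a FRET substrate carrying a DABCYL–EDANS pair. Compounds were tested at 500–625 μM, and <50% residual activity was taken as the activity threshold. To exclude false positives, absorbance at the excitation and emission wavelengths and autofluorescence of the compounds were measured.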

The target of data set [2] is UDP-N-acetylglucosamine 1-carboxyvinyltransferase (Escherichia coli K-12) (UniProt P0A749). As to the kind of experiment: Inhibition of recombinant Escherichia coli MurA assessed as residual activity at 500 uM using UDP-N-acetylglucosamine as substrate preincubated for 30 mins in presence of 1 mM DTT followed by substrate addition and measured by malachite green based colorimetric assay relative to control.

Data set [3] has as its target Replicase polyprotein 1ab (Severe acute respiratory syndrome coronavirus 2) (UniProt P0DTD1). As to the kind of experiment: Inhibition of recombinant SARS-CoV-2 3CLpro expressed in Escherichia coli NiCo21(DE3) assessed as residual activity at 500 uM using DABCYL-KTSAVLQSGFRKME-EDANS as substrate preincubated for 30 mins followed by substrate addition and measured by FRET assay relative to control. Put shortly: as §1

For data set [4], the system named is Mycobacterium tuberculosis. Description: Inhibition of Mycobacterium tuberculosis MetAP1a assessed as residual activity at 625 uM using L-methionine 7-amido-4-methylcoumarin as fluorogenic substrate and measured by fluorescence based assay. Put shortly: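 Kinetic fluorescence assay in which the enzyme hydrolyses L-methionine 7-amido-4-methylcoumarin to fluorescent 7-amino-4-methylcoumarin. Compounds were tested at 500–625 μM, and activity was called at <50% residual activity. Spectral interference was checked by measuring absorbance at the excitation and emission wavelengths and compound autofluorescence.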

For data set [5], the target named is D-alanine--D-alanine ligase B (Escherichia coli K-12) (UniProt P07862). Description: Inhibition of recombinant Escherichia coli DdlB assessed as residual activity at 500 uM using D-alanine as substrate incubated for 20 mins and measured by malachite green based colorimetric assay relative to control. The method in brief:
(§2)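 Screened at 500–625 μM with malachite green colorimetric read-out. Activity threshold was <50% residual activity.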

In data set [6] the target is UDP-N-acetylglucosamine 1-carboxyvinyltransferase (Escherichia coli K-12) (UniProt P0A749). Description: Inhibition of recombinant Escherichia coli MurA assessed as residual activity at 500 uM using UDP-N-acetylglucosamine as substrate and measured by malachite green based colorimetric assay relative to control. Put shortly: as §2
Data set [7] is described as follows: Redox activity of compound assessed as redox index at 100 uM measured by HRP-PR assay. The format is physicochemical. The method in brief:
(§3)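 H2O2 from redox cycling, with or without DTT, detected with horseradish peroxidase-phenol red (HRP-PR).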

Data set [8] can be described thus: Redox activity of compound assessed as redox index at 100 uM in presence of 1 mM DTT measured by HRP-PR assay. The class given is physicochemical. Put shortly:
as §3

A short description of data set [9]: Redox activity of compound assessed as redox index at 100 uM in presence of 100 uM TCEP measured by H2DCFDA assay. The format is physicochemical. The method in brief: (§4)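 Reactive oxygen species, with or without the reducing agent TCEP, detected with the fluorescent probe H2DCFDA. Compound spectral interference (autofluorescence) checked under the assay conditions.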

A short description of data set [10]: Thiol reactivity of compound measured by TNB2- assay. The format is physicochemical. The method in brief: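 Reactivity toward the thiol surrogate TNB2– in a nonproteinaceous setting without TCEP. Reversibility tested by adding TCEP and checking that absorbance was restored.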
Data set [11] is described as follows: Redox activity of compound assessed as redox index at 1 uM measured by resazurin assay. The class given is physicochemical. The method in brief: (§5)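 Free radicals formed by redox cycling with DTT detected with resazurin by fluorimetric read-out. Spectral interference checked.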
(The colour change of resazurin is a common sign of viable cells or microbes.)

The target of data set [12] is UDP-N-acetylglucosamine 1-carboxyvinyltransferase (Escherichia coli K-12) (UniProt P0A749). As to the kind of experiment: Inhibition of recombinant Escherichia coli MurA assessed as residual activity at 500 uM using UDP-N-acetylglucosamine as substrate preincubated for 30 mins followed by substrate addition and measured by malachite green based colorimetric assay relative to control. Put shortly: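 E. coli MurA at 500–625 μM with 30 min preincubation before substrate addition. Malachite green colorimetric read-out. Activity threshold was <50% residual activity.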

Data set [13] in a line: Redox activity of compound assessed as redox index at 100 uM measured by H2DCFDA assay. The class given is physicochemical. The method in brief:
as §4

A short description of data set [14]: Redox activity of compound assessed as redox index at 10 uM measured by resazurin assay. The format is physicochemical. The method in brief:
as §5

Data set [15] in a line: Thiol reactivity of compound at 100 uM measured by DTNB assay. The format is physicochemical.

Structures are written as SMILES.

Chain of UDP-N-acetylglucosamine 1-carboxyvinyltransferase (Escherichia coli K-12) (P0A749 whole entry): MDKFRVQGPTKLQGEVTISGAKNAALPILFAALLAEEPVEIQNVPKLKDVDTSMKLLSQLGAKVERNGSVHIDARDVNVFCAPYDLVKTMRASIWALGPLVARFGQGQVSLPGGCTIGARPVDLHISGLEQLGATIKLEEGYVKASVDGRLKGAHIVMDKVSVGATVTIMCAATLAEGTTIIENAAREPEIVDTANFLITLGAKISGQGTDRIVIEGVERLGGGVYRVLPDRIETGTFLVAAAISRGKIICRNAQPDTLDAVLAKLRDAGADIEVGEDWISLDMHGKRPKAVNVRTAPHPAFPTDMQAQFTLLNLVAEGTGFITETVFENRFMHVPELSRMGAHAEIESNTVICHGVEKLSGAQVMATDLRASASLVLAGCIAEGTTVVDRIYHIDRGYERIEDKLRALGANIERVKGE

Take `Cc1nc(CCl)cs1`: the Activity in data set [1] turned out to be 90.9%; in data set [2] it was 112%; in data set [3] it was 96.8%; in data set [4], 124%; in data set [5] it was 100%; in [6] it was 89.6%. In addition, the Activity result is “Active” in [10], 48.4% in data set [12] and “Active” in data set [15]. In addition, the Activity_index in data set [7] turned out to be 1; in [8], 1; in [9] it was 0.8; in [11], 0.9; in data set [13] it was 1; in data set [14], 0.9.
